pIC50: −log10 of the molar value. Where a name gives a salt, the structure may show the parent alone.
Key:
G-361 = assay: Cytotoxicity against human G361 cells after 3 days by MTT assay; type: functional, cell-based; conditions: G-361, 72 h
Outline: (§1)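 Cells grown in RPMI 1640 with 10% fetal calf serum, plated at 2 × 10^4 cells, held 12 h at 37 °C in 5% CO2, then exposed to test sample for 3 days at 37 °C. MTT added for 4 h, formazan dissolved in DMSO, absorbance read at 570 nm. IC50 taken as 50% growth inhibition relative to untreated control; each experiment run at least 3 times.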

KB = assay: Cytotoxicity against human KB cells after 3 days by MTT assay; type: functional, cell-based; conditions: 72 h; outline: as §1
[1] = Cytotoxicity against human RKOp27 cells after 3 days by MTT assay; type: functional, cell-based; conditions: RKOp27, 72 h; outline: as §1
HL-60 = assay: Cytotoxicity against human HL60 cells after 3 days by MTT assay; type: functional, cell-based; conditions: HL-60, 72 h
NCI-H460 = assay: Cytotoxicity against human NCI-H460 cells after 3 days by MTT assay; type: functional, cell-based; conditions: NCI-H460, 72 h; outline: as §1
K562 = assay: Cytotoxicity against human K562 cells after 3 days by MTT assay; type: functional, cell-based; conditions: K562, 72 h; outline: as §1
[2] = Toxicity in ip dosed mouse assessed as mortality after 24 hrs; type: organism-based; conditions: in vivo
Outline: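 Lorke two-phase design in mice, single intraperitoneal dose per group. Phase 1: three groups of three animals, each group one dose, observed 24 h for mortality and general behaviour. Phase 2: 3–4 groups of one mouse, doses chosen from phase 1 findings, observed 24 h. LD50 taken as geometric mean of lowest lethal dose and highest non-lethal dose; reported in mg/kg.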

NB1 = assay: Cytotoxicity against human NB-1 cells after 3 days by MTT assay; type: functional, cell-based; conditions: NB1, 72 h; outline: as §1
SK-OV-3 = assay: Cytotoxicity against human SKOV3 cells after 3 days by MTT assay; type: functional, cell-based; conditions: SK-OV-3, 72 h; outline: as §1
U-937 = assay: Cytotoxicity against human U937 cells after 3 days by MTT assay; type: functional, cell-based; conditions: U-937, 72 h; outline: as §1
GOTO = assay: Cytotoxicity against human GOTO cells after 3 days by MTT assay; type: functional, cell-based; conditions: 72 h; outline: as §1
SK-MEL-28 = assay: Cytotoxicity against human SK-MEL-28 cells after 3 days by MTT assay; type: functional, cell-based; conditions: SK-MEL-28, 72 h; outline: as §1
SF-268 = assay: Cytotoxicity against human SF268 cells after 3 days by MTT assay; type: functional, cell-based; conditions: SF-268, 72 h; outline: as §1

Row | SMILES | pIC50 (G-361) | pIC50 (KB) | pIC50 [1] | pIC50 (HL-60) | pIC50 (NCI-H460) | pIC50 (K562) | LD50 at 24 h [2] | pIC50 (NB1) | pIC50 (SK-OV-3) | pIC50 (U-937) | pIC50 (GOTO) | pIC50 (SK-MEL-28) | pIC50 (SF-268)
1 | N#Cc1c(NC(N)=O)nc(SCc2nc3ccccc3[nH]2)nc1-c1ccccc1 | 8.59 | 8.02 | 8.60 | 8.54 | 7.83 | 8.34 | 347 mg/kg | 8.13 | 8.17 | 8.47 | 7.95 | 8.32 | 8.47
2 | Cc1ccc(S(=O)(=O)N2CCN(c3nc(SCc4nc5ccccc5[nH]4)nc(-c4ccccc4)c3C#N)CC2)cc1 | 8.36 | 8.48 | 8.60 | 8.37 | 7.64 | 7.95 | 345 mg/kg | 8.17 | 8.34 | 8.39 | 8.36 | 8.36 | 8.11
3 | N#Cc1c(-c2ccccc2)nc(SCc2nc3ccccc3[nH]2)nc1N1CCN(C(=O)c2ccc([N+](=O)[O-])cc2)CC1 | 8.62 | 8.13 | 8.11 | 8.54 | 8.35 | 8.36 | 327 mg/kg | 7.88 | 8.06 | 8.28 | 8.24 | 8.56 | 8.24
4 | CNc1nc(SCc2nc3ccccc3[nH]2)nc(-c2ccccc2)c1C#N | 7.90 | 8.57 | 8.43 | 8.18 | 8.49 | 7.88 | 302 mg/kg | 8.35 | 8.52 | 7.72 | 8.48 | 8.54 | 8.49
5 | N#Cc1c(NNC(N)=S)nc(SCc2nc3ccccc3[nH]2)nc1-c1ccccc1 | 8.40 | 8.52 | 8.49 | 8.34 | 8.47 | 8.05 | 345 mg/kg | 8.24 | 8.52 | 8.52 | 8.59 | 8.49 | 8.47
6 | N#Cc1c(Nc2nccs2)nc(SCc2nc3ccccc3[nH]2)nc1-c1ccccc1 | 7.92 | 7.83 | 8.49 | 7.92 | 8.47 | 7.83 | 349 mg/kg | 8.49 | 8.24 | 8.42 | 8.29 | 8.05 | 8.59
7 | N#Cc1c(Nc2ccccn2)nc(SCc2nc3ccccc3[nH]2)nc1-c1ccccc1 | 8.05 | 8.13 | 8.42 | 7.70 | 8.55 | 8.15 | 367 mg/kg | 8.41 | 8.24 | 8.59 | 8.60 | 8.05 | 8.17
8 | N#Cc1c(-c2ccccc2)nc(SCc2nc3ccccc3[nH]2)nc1N1CCN(S(=O)(=O)c2ccccc2[N+](=O)[O-])CC1 | 8.02 | 8.35 | 8.25 | 8.56 | 8.43 | 7.83 | 325 mg/kg | 8.60 | 8.49 | 8.48 | 8.52 | 8.05 | 8.52
9 | N#Cc1c(-c2ccccc2)nc(SCc2nc3ccccc3[nH]2)nc1N1CCN(S(=O)(=O)c2ccccc2)CC1 | 8.06 | 8.52 | 8.13 | 8.37 | 8.34 | 8.52 | 327 mg/kg | 8.48 | 8.56 | 8.21 | 8.24 | 8.19 | 8.54
10 | CN1CCN(c2nc(SCc3nc4ccccc4[nH]3)nc(-c3ccccc3)c2C#N)CC1 | 7.83 | 8.57 | 8.27 | 8.55 | 8.55 | 8.62 | 384 mg/kg | 8.62 | 5.80 | 8.17 | 8.47 | 7.70 | 8.16
11 | N#Cc1c(Cl)nc(SCc2nc3ccccc3[nH]2)nc1-c1ccccc1 | 7.90 | 8.43 | 8.36 | 8.35 | 8.48 | 7.95 | 313 mg/kg | 8.54 | 8.47 | 8.35 | 8.06 | 8.48 | 8.49
12 | N#Cc1c(-c2ccccc2)nc(SCc2nc3ccccc3[nH]2)nc1N1CCNCC1 | 8.60 | 8.54 | 8.24 | 8.40 | 8.13 | 8.36 | 300 mg/kg | 8.17 | 8.58 | 8.24 | 8.43 | 8.59 | 4.70
13 | N#Cc1c(NC(N)=S)nc(SCc2nc3ccccc3[nH]2)nc1-c1ccccc1 | 8.24 | 8.49 | 8.58 | 8.24 | 8.47 | 7.92 | 327 mg/kg | 7.92 | 8.11 | 7.70 | 8.32 | 8.32 | 8.47
14 | Cl.N=c1[nH]c(=S)[nH]c2nc(SCc3nc4ccccc4[nH]3)nc(-c3ccccc3)c12 | 8.47 | 8.14 | 8.60 | 8.17 | 8.52 | 7.83 | 389 mg/kg | 8.48 | 8.46 | 8.55 | 7.92 | 8.47 | 8.46
15 | N#Cc1c(O)nc(SCc2nc3ccccc3[nH]2)nc1-c1ccccc1 | 8.46 | 8.21 | 8.22 | 8.59 | 8.60 | 8.33 | 345 mg/kg | 8.18 | 8.59 | 8.48 | 8.11 | 8.11 | 8.49
16 | Cl.N=c1[nH]c(=O)[nH]c2nc(SCc3nc4ccccc4[nH]3)nc(-c3ccccc3)c12 | 8.49 | 8.60 | 8.57 | 8.51 | 8.55 | 7.83 | 346 mg/kg | 7.95 | 8.49 | 8.54 | 8.05 | 8.05 | 8.55
17 | CCNc1nc(SCc2nc3ccccc3[nH]2)nc(-c2ccccc2)c1C#N | 8.36 | 8.13 | 8.13 | 8.40 | 8.54 | 8.36 | 325 mg/kg | 8.58 | 8.13 | 8.58 | 8.40 | 8.28 | 8.13
18 | N#Cc1c(Nc2ccncc2)nc(SCc2nc3ccccc3[nH]2)nc1-c1ccccc1 | 8.59 | 8.49 | 8.24 | 8.56 | 8.56 | 8.00 | 316 mg/kg | 8.17 | 8.35 | 8.13 | 8.59 | 8.35 | 8.62
19 | N#Cc1c(NN)nc(SCc2nc3ccccc3[nH]2)nc1-c1ccccc1 | 7.83 | 8.59 | 8.59 | 7.92 | 8.59 | 7.83 | 344 mg/kg | 8.27 | 8.57 | 8.41 | 8.57 | 8.52 | 8.56
20 | N#Cc1c(-c2ccccc2)nc(SCc2nc3ccccc3[nH]2)nc1N1CCN(C(=O)c2ccccc2)CC1 | 8.62 | 8.52 | 8.59 | 8.17 | 8.49 | 8.47 | 327 mg/kg | 8.13 | 8.40 | 8.57 | 8.06 | 8.05 | 8.55
21 | ClCc1nc2ccccc2[nH]1 | – | – | – | – | – | – | 253 mg/kg | – | – | – | – | – | –
22 | CCCCCOC(=O)Nc1nc(=O)n([C@@H]2O[C@H](C)[C@@H](O)[C@H]2O)cc1F [CAPECITABINE] | – | – | 5.36 | – | – | – | – | – | – | – | – | – | –
23 | Nc1ccn([C@@H]2O[C@H](CO)[C@@H](O)[C@@H]2O)c(=O)n1 [CYTARABINE] | – | – | – | – | – | – | – | – | – | – | – | – | 5.11
24 | COc1cccc2c1C(=O)c1c(O)c3c(c(O)c1C2=O)C[C@@](O)(C(=O)CO)C[C@@H]3O[C@H]1C[C@H](N)[C@H](O)[C@H](C)O1 [DOXORUBICIN] | – | – | – | – | – | 8.21 | – | – | 5.38 | – | – | – | –
25 | O=c1[nH]cc(F)c(=O)[nH]1 [FLUOROURACIL] | – | 5.35 | – | – | – | – | – | – | – | – | – | – | –
26 | Nc1ccn([C@@H]2O[C@H](CO)[C@@H](O)C2(F)F)c(=O)n1 [GEMCITABINE HYDROCHLORIDE] | – | – | – | – | 5.67 | – | – | – | – | – | – | – | –
